Reference: ChEMBL document CHEMBL4765307, “Design, synthesis and biological activity of novel 2,3,4,5-tetra-substituted thiophene derivatives as PI3Kα inhibitors with potent antitumor activity” (Eur J Med Chem, 2020)
Each block holds one compound with its values, some of them ahead of it.

Key:
[1] = target: PI3-kinase p110-alpha/p85-alpha (Homo sapiens, UniProt P42336); assay: Inhibition of His-tagged human full length PI3Kalpha coexpressed with p85 alpha in baculovirus expression system using PIP2 peptide as substrate incubated for 1 hr in presence ATP by Kinase-Glo assay
Sequence of PI3-kinase p110-alpha/p85-alpha (P27986 whole entry): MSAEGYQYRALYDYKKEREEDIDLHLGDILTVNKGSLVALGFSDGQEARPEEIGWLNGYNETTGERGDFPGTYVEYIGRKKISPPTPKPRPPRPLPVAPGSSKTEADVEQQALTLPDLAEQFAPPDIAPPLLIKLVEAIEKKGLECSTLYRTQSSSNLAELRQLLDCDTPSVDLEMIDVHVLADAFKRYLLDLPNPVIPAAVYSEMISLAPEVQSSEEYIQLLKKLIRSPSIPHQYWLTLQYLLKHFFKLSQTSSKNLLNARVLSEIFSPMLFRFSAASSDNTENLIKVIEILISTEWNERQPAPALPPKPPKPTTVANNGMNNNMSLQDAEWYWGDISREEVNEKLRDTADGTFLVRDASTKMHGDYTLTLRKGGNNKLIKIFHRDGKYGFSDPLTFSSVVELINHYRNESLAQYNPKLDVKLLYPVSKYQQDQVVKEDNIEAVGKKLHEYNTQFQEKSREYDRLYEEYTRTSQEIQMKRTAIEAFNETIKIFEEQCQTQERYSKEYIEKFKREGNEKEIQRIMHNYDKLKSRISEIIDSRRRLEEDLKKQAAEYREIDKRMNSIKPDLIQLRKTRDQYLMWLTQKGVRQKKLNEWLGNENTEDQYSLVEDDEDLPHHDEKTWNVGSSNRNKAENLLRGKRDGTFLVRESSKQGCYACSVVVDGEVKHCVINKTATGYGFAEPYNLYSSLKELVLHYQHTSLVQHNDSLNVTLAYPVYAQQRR
Sequence of PI3-kinase p110-alpha/p85-alpha (P42336 whole entry): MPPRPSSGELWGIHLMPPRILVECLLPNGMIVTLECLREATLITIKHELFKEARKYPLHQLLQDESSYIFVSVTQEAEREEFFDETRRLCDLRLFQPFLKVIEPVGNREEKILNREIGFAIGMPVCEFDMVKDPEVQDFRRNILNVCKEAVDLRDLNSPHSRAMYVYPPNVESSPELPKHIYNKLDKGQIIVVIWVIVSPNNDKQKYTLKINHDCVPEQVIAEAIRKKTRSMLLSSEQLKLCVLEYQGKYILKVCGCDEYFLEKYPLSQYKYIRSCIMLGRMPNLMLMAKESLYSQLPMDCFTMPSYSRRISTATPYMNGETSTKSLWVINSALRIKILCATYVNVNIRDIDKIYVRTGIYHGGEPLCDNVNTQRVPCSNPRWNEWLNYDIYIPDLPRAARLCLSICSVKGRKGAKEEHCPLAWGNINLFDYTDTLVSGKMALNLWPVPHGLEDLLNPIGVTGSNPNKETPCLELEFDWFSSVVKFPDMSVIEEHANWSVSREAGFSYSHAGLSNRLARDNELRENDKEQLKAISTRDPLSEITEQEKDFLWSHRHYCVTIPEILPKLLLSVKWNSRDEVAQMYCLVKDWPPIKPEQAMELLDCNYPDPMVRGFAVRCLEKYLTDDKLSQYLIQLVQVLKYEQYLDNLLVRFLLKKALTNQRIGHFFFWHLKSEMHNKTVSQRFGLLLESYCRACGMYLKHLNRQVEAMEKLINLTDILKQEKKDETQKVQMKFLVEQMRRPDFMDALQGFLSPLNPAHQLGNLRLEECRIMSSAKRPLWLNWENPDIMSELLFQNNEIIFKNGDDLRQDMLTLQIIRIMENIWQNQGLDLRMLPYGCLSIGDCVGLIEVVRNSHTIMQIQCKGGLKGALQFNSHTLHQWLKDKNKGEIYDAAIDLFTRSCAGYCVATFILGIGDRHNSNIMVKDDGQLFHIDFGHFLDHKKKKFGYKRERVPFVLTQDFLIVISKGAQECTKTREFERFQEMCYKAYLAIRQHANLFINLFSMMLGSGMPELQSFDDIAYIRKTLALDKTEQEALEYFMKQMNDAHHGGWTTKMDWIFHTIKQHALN

[2] = target: PI3-kinase p110-delta/p85-alpha (Homo sapiens, UniProt O00329); assay: Inhibition of N-terminal His6-tagged human recombinant full length PI3Kdelta co-expressed with human recombinant full length P85alpha in baculovirus infected Sf21 cells using PIP2 peptide as substrate incubated for 2 hrs in presence ATP by ADP-Glo Kinase Assay
Sequence of PI3-kinase p110-delta/p85-alpha (P27986 whole entry): as the sequence (P27986 whole entry) above
Sequence of PI3-kinase p110-delta/p85-alpha (O00329 whole entry): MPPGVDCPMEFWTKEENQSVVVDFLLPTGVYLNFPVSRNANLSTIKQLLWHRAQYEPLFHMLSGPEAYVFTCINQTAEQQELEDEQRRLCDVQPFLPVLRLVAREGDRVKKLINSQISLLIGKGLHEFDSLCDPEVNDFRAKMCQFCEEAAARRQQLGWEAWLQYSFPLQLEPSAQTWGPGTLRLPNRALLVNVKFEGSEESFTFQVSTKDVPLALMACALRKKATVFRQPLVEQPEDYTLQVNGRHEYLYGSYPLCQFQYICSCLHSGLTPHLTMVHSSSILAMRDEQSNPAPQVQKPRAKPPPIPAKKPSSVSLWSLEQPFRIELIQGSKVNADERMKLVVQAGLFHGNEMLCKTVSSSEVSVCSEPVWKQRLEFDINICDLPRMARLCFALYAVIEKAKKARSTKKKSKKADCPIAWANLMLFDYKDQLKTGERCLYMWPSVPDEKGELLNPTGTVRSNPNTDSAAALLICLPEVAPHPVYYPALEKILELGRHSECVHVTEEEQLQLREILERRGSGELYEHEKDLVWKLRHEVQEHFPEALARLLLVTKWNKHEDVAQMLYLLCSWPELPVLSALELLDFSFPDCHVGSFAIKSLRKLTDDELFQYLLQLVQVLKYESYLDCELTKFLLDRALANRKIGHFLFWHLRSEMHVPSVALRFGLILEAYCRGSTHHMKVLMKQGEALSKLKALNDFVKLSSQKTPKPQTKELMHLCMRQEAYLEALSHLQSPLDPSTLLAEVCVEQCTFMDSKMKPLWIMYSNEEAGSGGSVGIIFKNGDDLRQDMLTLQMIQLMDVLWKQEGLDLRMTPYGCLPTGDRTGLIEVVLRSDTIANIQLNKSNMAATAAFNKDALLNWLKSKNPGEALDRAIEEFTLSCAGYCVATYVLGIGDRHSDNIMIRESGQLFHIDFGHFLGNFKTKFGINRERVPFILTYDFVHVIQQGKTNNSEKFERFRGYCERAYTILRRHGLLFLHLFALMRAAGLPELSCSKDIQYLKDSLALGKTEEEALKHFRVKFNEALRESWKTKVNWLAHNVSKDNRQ
Method in brief: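 ADP-Glo reagent 1 for 40 min, then reagent 2 with 60 min equilibration. IC50 from inhibition curves; average of at least two runs.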

[3] = target: Serine/threonine-protein kinase mTOR (Homo sapiens, UniProt P42345); assay: Inhibition of N-terminal FLAG-tagged human recombinant mTOR (1362 to end residues) using ULight-4E-BP1 (Thr37/46) peptide as substrate incubated for 1 hr in presence of ATP by Lance Ultra assay
Method in brief: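 ULight-4E-BP1 (Thr37/46) peptide with 13 µM ATP; 1 h at room temperature. Stopped with EDTA quench buffer plus Eu-anti-phospho-4E-BP1, 15 min shake and 60 min equilibration, TR-FRET read. IC50 from inhibition curves; average of at least two runs.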

PI3K p110 beta/p85 alpha = PI3K p110 beta/p85 alpha (Homo sapiens, UniProt P42338); assay: Inhibition of N-terminal His6-tagged human recombinant full length PI3Kbeta co-expressed with human recombinant full length P85alpha in baculovirus infected Sf21 cells using PIP2 peptide as substrate incubated for 1 hr in presence ATP by ADP-Glo Kinase Assay
Sequence of PI3K p110 beta/p85 alpha (P27986 whole entry): as the sequence (P27986 whole entry) above
Sequence of PI3K p110 beta/p85 alpha (P42338 whole entry): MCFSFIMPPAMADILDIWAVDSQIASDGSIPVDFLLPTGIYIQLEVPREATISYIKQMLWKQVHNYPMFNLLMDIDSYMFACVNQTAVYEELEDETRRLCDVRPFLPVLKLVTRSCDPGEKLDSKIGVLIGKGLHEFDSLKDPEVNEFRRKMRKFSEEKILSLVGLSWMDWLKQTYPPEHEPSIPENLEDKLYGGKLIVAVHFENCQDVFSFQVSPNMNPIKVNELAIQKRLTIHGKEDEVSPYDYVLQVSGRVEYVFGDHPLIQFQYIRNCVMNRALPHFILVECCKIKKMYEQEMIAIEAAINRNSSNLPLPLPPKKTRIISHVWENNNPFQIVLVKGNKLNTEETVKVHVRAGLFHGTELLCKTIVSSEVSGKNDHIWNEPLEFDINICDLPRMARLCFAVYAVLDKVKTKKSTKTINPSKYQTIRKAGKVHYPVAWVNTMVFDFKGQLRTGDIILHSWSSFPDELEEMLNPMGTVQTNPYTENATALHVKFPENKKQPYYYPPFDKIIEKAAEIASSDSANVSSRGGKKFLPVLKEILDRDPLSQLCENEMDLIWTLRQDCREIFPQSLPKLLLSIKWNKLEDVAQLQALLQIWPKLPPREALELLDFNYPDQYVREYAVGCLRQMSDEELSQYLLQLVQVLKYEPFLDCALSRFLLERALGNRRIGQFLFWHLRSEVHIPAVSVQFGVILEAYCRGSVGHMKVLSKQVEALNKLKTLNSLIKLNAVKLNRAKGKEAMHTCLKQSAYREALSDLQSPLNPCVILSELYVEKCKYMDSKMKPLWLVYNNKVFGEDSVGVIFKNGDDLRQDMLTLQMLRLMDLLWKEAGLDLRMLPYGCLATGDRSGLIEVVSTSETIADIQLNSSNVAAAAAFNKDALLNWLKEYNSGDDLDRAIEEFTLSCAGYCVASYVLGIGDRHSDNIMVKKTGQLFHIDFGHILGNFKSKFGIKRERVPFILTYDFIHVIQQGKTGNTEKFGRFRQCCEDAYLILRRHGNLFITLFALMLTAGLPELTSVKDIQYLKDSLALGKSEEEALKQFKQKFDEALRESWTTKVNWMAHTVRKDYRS
Method in brief: (§1)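 ADP-Glo reagent 1 for 40 min, then reagent 2 with 60 min equilibration before reading. IC50 taken from inhibition curves; average of at least two runs.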

[4] = target: Phosphatidylinositol 4,5-bisphosphate 3-kinase catalytic subunit gamma isoform (Homo sapiens, UniProt P48736); assay: Inhibition of GST-tagged human recombinant PI3Kgamma catalytic domain (468 to 1203 residues) expressed in insect cells using PIP2 peptide as substrate incubated for 1 hr in presence ATP by ADP-Glo Kinase Assay; method in brief: as §1
A549 = assay: Antiproliferative activity against human A549 cells assessed as reduction in cell viability after 3 days by CellTiter-Glo luminescence assay; type: functional, cell-based; details: A549, 72 h
Method in brief: (§2)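 ATCC lines, 10% FBS: T47D, H1975, H460 in RPMI1640; U87MG in DMEM; A549 in F12K. Seeded 3×10^3 per well the day before, exposed to 3-fold serial dilutions or DMSO for 3 days at 37 °C, 5% CO2; CellTiter-Glo luminescence.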

NCI-H1975 = assay: Antiproliferative activity against human NCI-H1975 cells harboring PIK3CA mutation assessed as reduction in cell viability after 3 days by CellTiter-Glo luminescence assay; type: functional, cell-based; details: NCI-H1975, 72 h; method in brief: as §2
NCI-H460 = assay: Antiproliferative activity against human NCI-H460 cells harboring PIK3CA mutation assessed as reduction in cell viability after 3 days by CellTiter-Glo luminescence assay; type: functional, cell-based; details: NCI-H460, 72 h; method in brief: as §2
T47D = assay: Antiproliferative activity against human T47D cells harboring PIK3CA mutation assessed as reduction in cell viability after 3 days by CellTiter-Glo luminescence assay; type: functional, cell-based; details: 72 h; method in brief: as §2
U-87 MG = assay: Antiproliferative activity against human U87MG cells harboring PTEN deletion assessed as reduction in cell viability after 3 days by CellTiter-Glo luminescence assay; type: functional, cell-based, U-87MG ATCC; details: 72 h; method in brief: as §2
[5] = target: Phosphatidylinositol 4,5-bisphosphate 3-kinase catalytic subunit alpha isoform (Homo sapiens) (UniProt P42336); assay: Inhibition of PI3Kalpha in human T47D cells assessed as inhibition of insulin-stimulated Akt phosphorylation at Ser473 residue at 1 uM preincubated for 2 hrs followed by incubation with insulin for 2 hrs by western blot analysis relative to control; type: cell-based; details: time 4.0 hrs
Sequence of Phosphatidylinositol 4,5-bisphosphate 3-kinase catalytic subunit alpha isoform (Homo sapiens) (P42336 whole entry, canonical isoform): as the sequence (P42336 whole entry) above
Method in brief: (§3)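 T47D cells given compound at 37 °C for 2 h, then stimulated with 1 µg/mL insulin for 2 h; lysed in RIPA with protease/phosphatase inhibitors and 1 mM PMSF; BCA-normalised SDS-PAGE, PVDF blot probed overnight at 4 °C for total Akt and pAkt Ser473, infrared secondary detection.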

[6] = target: Phosphatidylinositol 4,5-bisphosphate 3-kinase catalytic subunit alpha isoform (Homo sapiens) (UniProt P42336); assay: Inhibition of PI3Kalpha in human T47D cells assessed as inhibition of insulin-stimulated Akt phosphorylation at Ser473 residue at 0.3 uM preincubated for 2 hrs followed by incubation with insulin for 2 hrs by western blot analysis relative to control; type: cell-based; details: time 4.0 hrs; method in brief: as §3
[7] = target: Phosphatidylinositol 4,5-bisphosphate 3-kinase catalytic subunit alpha isoform (Homo sapiens) (UniProt P42336); assay: Inhibition of PI3Kalpha in human T47D cells assessed as inhibition of insulin-stimulated Akt phosphorylation at Ser473 residue at 3 uM preincubated for 2 hrs followed by incubation with insulin for 2 hrs by western blot analysis relative to control; type: cell-based; details: time 4.0 hrs; method in brief: as §3
[8] = target: Phosphatidylinositol 4,5-bisphosphate 3-kinase catalytic subunit alpha isoform (Homo sapiens) (UniProt P42336); assay: Inhibition of PI3Kalpha in human T47D cells assessed as inhibition of insulin-stimulated Akt phosphorylation at Ser473 residue at 0.1 uM preincubated for 2 hrs followed by incubation with insulin for 2 hrs by western blot analysis relative to control; type: cell-based; details: time 4.0 hrs; method in brief: as §3

IC50 [1]: 21.9 nM
SMILES: N#Cc1c(N2CCOCC2)sc(-c2nc[nH]n2)c1-c1ccc(NC(=O)N/N=C/c2ccc(O)c(O)c2)cc1

IC50 [1]: 151 nM
SMILES: N#Cc1c(N2CCOCC2)sc(-c2nc[nH]n2)c1-c1ccc(NC(=O)Nc2cccc(F)c2)cc1

IC50 [1]: 344 nM
SMILES: Cc1cccc(C)c1NC(=O)Nc1ccc(-c2c(-c3nc[nH]n3)sc(N3CCOCC3)c2C#N)cc1

IC50 [1]: 20.3 nM
SMILES: Cc1cc(/C=N/NC(=O)Nc2ccc(-c3c(-c4nc[nH]n4)sc(N4CCOCC4)c3C#N)cc2)cc(C)c1O

IC50 [1]: 407 nM
SMILES: N#Cc1c(N2CCOCC2)sc(-c2nc[nH]n2)c1-c1ccc(NC(=O)Nc2ccc(F)c(Cl)c2)cc1

IC50 [2]: 15 nM | IC50 [1]: 5.4 nM | IC50 [3]: 4060 nM | IC50 (PI3K p110 beta/p85 alpha): 124 nM | IC50 [4]: 60 nM
SMILES: N#Cc1ccc(-c2c(-c3nnc[nH]3)sc(N3CCOCC3)c2C#N)c(F)c1

IC50 (A549): 12700 nM | IC50 (NCI-H1975): 9760 nM | IC50 [2]: 72 nM | IC50 [1]: 17.7 nM | IC50 (NCI-H460): 1390 nM | IC50 (T47D): 2220 nM | IC50 [3]: 489 nM | IC50 (PI3K p110 beta/p85 alpha): 43 nM | IC50 [4]: 440 nM | IC50 (U-87 MG): 13000 nM
SMILES: N#Cc1c(N2CCOCC2)sc(-c2nc[nH]n2)c1-c1ccc(NC(=O)N/N=C/c2cccc(O)c2)cc1

IC50 [1]: 75.5 nM
SMILES: N#Cc1c(N2CCOCC2)sc(-c2nc[nH]n2)c1-c1ccc(NC(=O)N/N=C/c2ccc(F)cc2)cc1

IC50 [1]: 89.8 nM
SMILES: N#Cc1c(N2CCOCC2)sc(-c2nc[nH]n2)c1-c1ccc(NC(=O)N/N=C/c2cccc(Br)c2)cc1

IC50 [1]: 239 nM
SMILES: N#Cc1c(N2CCOCC2)sc(-c2nc[nH]n2)c1-c1ccc(NC(=O)Nc2cccc(Br)c2)cc1

IC50 [1]: 76.6 nM
SMILES: N#Cc1c(N2CCOCC2)sc(-c2nc[nH]n2)c1-c1ccc(NC(=O)N/N=C/c2ccccc2)cc1

IC50 [1]: 110 nM
SMILES: COc1cc(/C=N/NC(=O)Nc2ccc(-c3c(-c4nc[nH]n4)sc(N4CCOCC4)c3C#N)cc2)cc(OC)c1OC

IC50 [1]: 72 nM
SMILES: COc1ccc(/C=N/NC(=O)Nc2ccc(-c3c(-c4nc[nH]n4)sc(N4CCOCC4)c3C#N)cc2)cc1

IC50 [1]: 403 nM
SMILES: N#Cc1c(N2CCOCC2)sc(-c2nc[nH]n2)c1-c1ccc(NC(=O)Nc2ccc(C(F)(F)F)cc2)cc1

IC50 [1]: 290 nM
SMILES: N#Cc1ccc(NC(=O)Nc2ccc(-c3c(-c4nc[nH]n4)sc(N4CCOCC4)c3C#N)cc2)cc1

inhibition [5]: 83% | IC50 (A549): 3580 nM | IC50 (NCI-H1975): 940 nM | IC50 (NCI-H460): 120 nM | IC50 (T47D): 340 nM | inhibition [6]: 73% | inhibition [7]: 86% | IC50 (U-87 MG): 2310 nM | inhibition [8]: 65%
SMILES: N#Cc1ccc(-c2c(-c3ncn[nH]3)sc(N3CCOCC3)c2C#N)c(F)c1

IC50 [1]: 631 nM
SMILES: N#Cc1c(N2CCOCC2)sc(-c2nc[nH]n2)c1-c1ccc(NC(=O)N/N=C/c2ccc(OC(F)(F)F)cc2)cc1

IC50 (A549): 4190 nM | IC50 (NCI-H1975): 1520 nM | IC50 [2]: 334 nM | IC50 [1]: 22.3 nM | IC50 (NCI-H460): 400 nM | IC50 (T47D): 410 nM | IC50 [3]: 1590 nM | IC50 (PI3K p110 beta/p85 alpha): 89 nM | IC50 [4]: 302 nM | IC50 (U-87 MG): 3980 nM
SMILES: N#Cc1c(N2CCOCC2)sc(-c2nc[nH]n2)c1-c1ccc(NC(=O)Nc2ccccc2F)cc1

IC50 [1]: 95.8 nM
SMILES: Cc1ccc(NC(=O)Nc2ccc(-c3c(-c4nc[nH]n4)sc(N4CCOCC4)c3C#N)cc2)cc1

IC50 [1]: 105 nM
SMILES: COc1ccccc1NC(=O)Nc1ccc(-c2c(-c3nc[nH]n3)sc(N3CCOCC3)c2C#N)cc1

IC50 [1]: 9.4 nM
SMILES: N#Cc1c(N2CCOCC2)sc(-c2nc[nH]n2)c1-c1ccc(NC(=O)N/N=C/c2ccc[nH]2)cc1

IC50 (A549): 5520 nM | IC50 (NCI-H1975): 2040 nM | IC50 [2]: 238 nM | IC50 [1]: 35.3 nM | IC50 (NCI-H460): 590 nM | IC50 (T47D): 520 nM | IC50 [3]: 1660 nM | IC50 (PI3K p110 beta/p85 alpha): 95 nM | IC50 [4]: 289 nM | IC50 (U-87 MG): 3350 nM
SMILES: N#Cc1c(N2CCOCC2)sc(-c2nc[nH]n2)c1-c1ccc(NC(=O)Nc2ccc(F)cc2)cc1

IC50 [3]: 1460 nM
SMILES: Cc1nc(NC(=O)N2CCC[C@H]2C(N)=O)sc1-c1ccnc(C(C)(C)C(F)(F)F)c1 [ALPELISIB]

IC50 (A549): 19400 nM | IC50 (NCI-H1975): 12900 nM | IC50 [2]: 74 nM | IC50 [1]: 13.3 nM | IC50 (NCI-H460): 1220 nM | IC50 (T47D): 2680 nM | IC50 [3]: 598 nM | IC50 (PI3K p110 beta/p85 alpha): 74 nM | IC50 [4]: 204 nM | IC50 (U-87 MG): 12300 nM
SMILES: N#Cc1c(N2CCOCC2)sc(-c2nc[nH]n2)c1-c1ccc(NC(=O)N/N=C/c2ccco2)cc1

IC50 (A549): 18500 nM | IC50 (NCI-H1975): 11200 nM | IC50 [2]: 49 nM | IC50 [1]: 6.5 nM | IC50 (NCI-H460): 2690 nM | IC50 (T47D): 2130 nM | IC50 [3]: 416 nM | IC50 (PI3K p110 beta/p85 alpha): 53 nM | IC50 [4]: 274 nM | IC50 (U-87 MG): 22100 nM
SMILES: N#Cc1c(N2CCOCC2)sc(-c2nc[nH]n2)c1-c1ccc(NC(=O)N/N=C/c2ccccn2)cc1

IC50 [1]: 116 nM
SMILES: N#Cc1c(N2CCOCC2)sc(-c2nc[nH]n2)c1-c1ccc(NC(=O)Nc2ccccc2)cc1

IC50 [1]: 323 nM
SMILES: N#Cc1c(N2CCOCC2)sc(-c2nc[nH]n2)c1-c1ccc(NC(=O)N/N=C/c2c(Cl)cccc2Cl)cc1

IC50 [1]: 835 nM
SMILES: N#Cc1c(N2CCOCC2)sc(-c2nc[nH]n2)c1-c1ccc(NC(=O)Nc2ccc(OC(F)(F)F)cc2)cc1
